# RAD52 anneal inh = blocks human RAD52 DNA annealing | recombinant RAD52 DNA annealing, FRET fluorescence | inhibition, % at 18.7 µM | 360,000 compounds, 0.46% hits | AID 651710;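 active means every replicate showing at least 50% inhibition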
# Glyco luc inh = blocks N-linked glycosylation in D54 reporter cells; D54 ERlucT glycosylation luciferase reporter, 24 h; percent of 100 nM tunicamycin response; reporter increase, % at 12.5 µM; 360,000 compounds, 0.23% hits; AID 588692;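 active means mean luciferase reporter signal, scaled so untreated is 0 and the glycosylation-blocking control 100, at or above a set limit in every replicate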;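 further: luciferase carries N-glycosylation sites so blocking glycosylation raises the light; 0% = median of neutral control wells and 100% = median of 100 nM tunicamycin wells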
# FN deposition inh = fibronectin deposition inhibition; AH1F fibroblasts, Alexa488-fibronectin deposition fluorescence, overnight; inhibition, % at 12.6 µM; 350,000 compounds, 0.086% hits;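 active means mean inhibition across replicates of 30% or more, regardless of how many single replicates reach that level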;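 further: positive control wells lacked labelled fibronectin entirely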
#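 material = AH1F fibroblast monolayer depositing Alexa488-labelled fibronectin into matrix | amount = 10000 AH1F cells/well | buffer or medium = DMEM plus 2% serum, read in PBS | incubation = 1 h cell adhesion before compound, then overnight fibronectin incubation | detection = fluorescence at 485 nm excitation, 525 nm emission | evaluation = percent inhibition as loss of matrix-bound fibronectin fluorescence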
# RAD54 inh = RAD54 (human) branch migration inhibition; Q92698; RAD54 Holliday junction branch migration, FAM/BHQ fluorescence; inhibition, % at 10.4 µM; 360,000 compounds, 0.14% hits; AID 602329;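 active means mean normalized replicate activity at least 40 and at least half of replicates scoring 40 or more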;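 further: 0% = median of neutral control wells and 100% = median of positive control wells; inhibitors cause a drop in the FAM fluorescence signal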
# NSD2 HMT inh = NSD2 (human) methyltransferase inhibition; O96028; NSD2 peptide methylation, AlphaScreen, 120 min; inhibition, % at 12.5 µM; 310,000 compounds, 0.54% hits; in the data active means inhibition above about 50%
# AF4-AF9 inh = MLL-AF4/AF9 protein interaction inhibition; P42568; AlphaScreen, biotin-AF4 peptide binding to FLAG-AF9; inhibition, % at 10 µM; 350,000 compounds, 0.47% hits; AID 651704;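 active means every replicate reaching a set inhibition limit, whatever the replicate mean, cut at about 25% in these data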;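 further: 0% = plate neutral control median and 100% = total signal loss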
# Numbers without * were called inactive; nt = no result given. Only some compounds are listed: those with a hit (about 1.2% of all), similar ones and a draw of the others.
SMILES,RAD52 anneal inh,Glyco luc inh,FN deposition inh,RAD54 inh,NSD2 HMT inh,AF4-AF9 inh
C[C@@H]1CCCCO[C@@H](CN(C)Cc2ccccc2)[C@H](C)CN([C@H](C)CO)C(=O)c2cc(NC(=O)Nc3ccc4c(c3)OCO4)ccc2O1,12,nt,6,-3,nt,31*
C[C@@H]1CN([C@H](C)CO)C(=O)CCCn2nncc2CO[C@@H]1CN(C)C(=O)Nc1ccc(C(F)(F)F)cc1,-1,nt,-6,5,nt,0
COc1cc(O)c(C(=O)/C=C/c2ccccc2)c(OC)c1,6,42*,nt,-6,nt,11
Nc1ncnc(NCc2ccc(F)cc2)c1[N+](=O)[O-],-1,-11,11,nt,-2,-2
OC[C@@H]1Nc2ccc(C3=CCCCC3)cc2[C@@H]2[C@H]1CCN2Cc1nccs1,-4,nt,5,nt,nt,25*
COc1ccc2c3c([nH]c2c1)[C@@H](CO)N(C(=O)Nc1ccc(F)cc1)CC31CCN(S(C)(=O)=O)CC1,1,nt,nt,nt,nt,4
CCOC(=O)c1c(NC(=O)/C=C\C(=O)O)sc(C)c1-c1ccccc1,-22,0,-4,nt,-2,-1
Cc1nc([N+](=O)[O-])c(C(=O)OCc2ccccc2Br)n1C,-15,-2,-2,nt,1,1
CC(=O)CSc1ncnc2nc[nH]c12,nt,5,nt,2,-6,nt
CNC(=O)C[C@H]1CC[C@H]2[C@H](COc3ccc(NC(=O)Nc4ccccc4)cc3C(=O)N2C)O1,7,nt,0,7,nt,-4
O=C(/C=C/c1cccc([N+](=O)[O-])c1)c1ccc2c(c1)OCCO2,-13,31*,0,nt,1,1
N#Cc1ccc(-c2ccc3c(c2)[C@@H]2[C@@H](CCN2S(=O)(=O)c2cccc(F)c2)[C@@H](CO)N3)cc1,-8,nt,35*,2,nt,1
CNC(=S)N1N=C(c2ccc(Br)cc2)CC1c1ccc(Br)cc1 (centres undefined),nt,-4,-3,-2,-2,nt
S=C(NCCCN1CCOCC1)N1CCN(c2nc(-c3ccc(Cl)cc3)cs2)CC1,-34,1,3,2,nt,33*
CCCCCCC(=O)N(O)C1CC(=O)N(c2ccc(F)cc2)C1=O (centres undefined),-10,78*,10,-6,0,1
CC#CCN1c2ccccc2[C@]23C[C@@H](C(=O)OC)N(C(=O)c4cc(C)oc4C)C2=NC(C(=O)OC)=C(C(=O)OC)[C@H]13,-22,33*,-2,-7,nt,9
C=CC[C@]1(C(=O)OC)N=C(c2ccc(OCCCO)cc2)O[C@H]1c1ccccc1,2,nt,nt,-3,nt,4
COc1ccc2c3c(n(C)c2c1)[C@H](CO)N(CC1CC1)CC31CN(Cc2ccc(F)cc2)C1,35,nt,6,nt,nt,31*
CN(C)CCCN(C(=O)c1cccs1)c1nc(-c2ccccc2)cs1,nt,-5,4,6,12,nt
Cc1ccccc1-c1ccc([C@H]2[C@@H](CO)N3CCCCN(S(=O)(=O)Cc4ccccc4)C[C@H]23)cc1,69*,nt,-6,-11,nt,2
Cc1cc(C)c2nc(NC(=O)c3ccc([N+](=O)[O-])o3)sc2c1,-12,16,-5,-3,1,-8
CC(=O)NC1=C(NC2CCS(=O)(=O)C2)C(=O)c2ccccc2C1=O (centres undefined),nt,9,7,-3,69*,nt
Clc1ccc(C2=Nn3c(nnc3-c3n[nH]c4c3CCC4)SC2)cc1,nt,37*,nt,-5,9,nt
COc1ccc(NC(=O)CN2C(=O)NC3(CCCC3)C2=O)c(OC)c1,-7,1,3,-1,-4,2
CN(C)CC/C=C1/c2cc(F)ccc2Sc2ccc(Cl)cc21,47,-1,-1,21,13,37*
SMILES,RAD52 anneal inh,Glyco luc inh,FN deposition inh,RAD54 inh,NSD2 HMT inh,AF4-AF9 inh
CS(=O)(=O)N1CC(=O)N2[C@H](CO)[C@H](c3ccc(C#Cc4ccccc4)cc3)[C@@H]2C1,9,nt,nt,nt,nt,-3
C=CCN1CCc2cc(O)c(O)cc2C(c2ccccc2)C1 (centres undefined),4,1,-9,-1,nt,5
C[C@@H]1CN([C@@H](C)CO)C(=O)c2cc(-c3ccc(C#N)cc3)cnc2O[C@H]1CN(C)C(=O)CC1CC1,-19,nt,nt,7,nt,-3
CC(=O)N(C1=C(N)C(=O)c2ccccc2C1=O)C(C)C,-8,6,-9,nt,81*,-1
Nc1nc(-c2ccccc2)cc(-c2ccccc2O)n1,nt,35*,-12,4,nt,nt
CC1(C)C[C@H](O)[C@]2(CO)CC[C@]3(C)C(=CCC4[C@@]5(C)CC[C@H](O)C(C)(C)C5CC[C@]43C)[C@@H]2C1 (some centres undefined),0,-5,nt,6,nt,-4
